≈ marks a conversion by molar mass, not a printed value.
Assays:
Assay type in all cases: cell-based
[1] = system: Escherichia coli ATCC 25922; assay: MIC, broth microdilution; settings: ATCC25922, 24 h, read-out: minimum inhibitory concentration (MIC)
Summary of the method: (§1)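 Run by broth microdilution in Mueller-Hinton broth. A 10 mg/mL test sample was added to the first well and serially diluted 1:2 across 12 wells. Bacteria were added to about 10⁶ CFU/mL final, and plates were incubated at 37 °C for 24 h. Resazurin was then added for 2 h at 37 °C, and reduction from blue to pink scored growth. MIC was determined in triplicate.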

[2] = system: Staphylococcus aureus ATCC 29213; assay: MIC, broth microdilution; settings: ATCC29213, 24 h, read-out: minimum inhibitory concentration (MIC)
Summary of the method: as §1

[3] = system: Pseudomonas aeruginosa ATCC 27853; assay: MIC, broth microdilution; settings: ATCC27853, 24 h, read-out: minimum inhibitory concentration (MIC)
Summary of the method: as §1

[4] = system: Bacillus subtilis ATCC 3366; assay: MIC, broth microdilution; settings: ATCC3366, 24 h, read-out: minimum inhibitory concentration (MIC)
Summary of the method: as §1

Aspergillus niger [5] = assay: MIC, broth microdilution; settings: 48 h, read-out: minimum inhibitory concentration (MIC)
Summary of the method: (§2)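 Twofold serial dilutions of test compound in Mueller-Hinton broth were run across 12 wells, starting from 10 mg/mL in the first well. Fungal suspension was added at about 10⁶ CFU/mL final, then plates were incubated at 28 °C for 48 h. Resazurin was added for 2 h at 37 °C, with blue-to-pink reduction scored as growth. MIC was determined in triplicate.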

Candida albicans [6] = assay: MIC, broth microdilution; settings: 48 h, read-out: minimum inhibitory concentration (MIC)
Summary of the method: as §2

Candida albicans [7] = assay: Agar disc diffusion; settings: 6 mm discs, 6 μl of 10 mg/mL
Aspergillus niger [8] = assay: Agar disc diffusion; settings: 6 mm discs, 6 μl of 10 mg/mL
[9] = system: Bacillus subtilis ATCC 3366; assay: Agar disc diffusion; settings: ATCC3366, read-out: diameter of the inhibition zone
Summary of the method: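 Agar plates (30 ml medium) were each spread with 100 μl fresh culture of one organism. Sterile 6 mm paper discs were loaded with 6 μl of 10 mg/mL test sample. Plates were sealed against evaporation and incubated at 37 °C for 24 h. Inhibition zone diameter was measured in mm, averaged over three independent determinations.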

Row | SMILES | MIC [1] [µg/mL] | MIC [2] [µg/mL] | MIC [3] [µg/mL] | MIC [4] [µg/mL] | MIC (Aspergillus niger [5]) [µg/mL] | MIC (Candida albicans [6]) [µg/mL] | diameter of the inhibition zone (Candida albicans [7]) | diameter of the inhibition zone (Aspergillus niger [8]) | zone of inhibition at 10000 µg/mL [9] [mm]
1 | C#CCn1c(=O)cc(C(=O)N[C@@H](C)C(=O)OC)c2ccccc21 [Compound 2 a, Methyl (S)‐2‐[2‐oxo‐1‐(prop‐2‐yn‐1‐yl)‐1,2‐dihydroquinoline‐4‐carbox amido]propanoate] | 620 (≈ 1990 µM) | 2500 (≈ 8000 µM) | 620 (≈ 1990 µM) | 5000 (≈ 16000 µM) | 10000 (≈ 32000 µM) |  |  |  | 
2 | C#CCn1c(=O)cc(C(=O)N[C@@H](C)C(=O)OC)c2cc(Br)ccc21 [Compound 2 b, Methyl (S)‐6‐bromo‐2‐[2‐oxo‐1‐(prop‐2‐yn‐1‐yl)‐1,2‐dihydroquinoline‐4‐carboxamido]propanoate] | 620 (≈ 1580 µM) | 2500 (≈ 6390 µM) | 2500 (≈ 6390 µM) | 2500 (≈ 6390 µM) |  | 10000 (≈ 25600 µM) |  |  | 
3 | CCCCCn1cc(Cn2c(=O)cc(C(=O)N[C@@H](C)C(=O)OC)c3ccccc32)nn1 [Compound 3a1, Methyl (S)‐2‐{2‐oxo‐1‐[(1‐pentyl‐1H‐1,2,3‐triazol‐4‐yl)methyl]‐1,2‐dihydroquinoline‐4‐carboxamido}propanoate] | 78 (≈ 183 µM) | 1250 (≈ 2940 µM) | 2500 (≈ 5880 µM) | 310 (≈ 729 µM) |  |  | did not show any antifungal activity | did not show any antifungal activity | 
4 | COC(=O)[C@H](C)NC(=O)c1cc(=O)n(Cc2cn(Cc3ccccc3)nn2)c2ccccc12 [Compound 3a2, Methyl (S)‐2‐{2‐oxo‐1‐[(1‐benzyl‐1H‐1,2,3‐triazol‐4‐yl)methyl]‐1,2‐dihydroquinoline‐4‐carboxamido}propanoate] | 310 (≈ 696 µM) | 2500 (≈ 5610 µM) | 2500 (≈ 5610 µM) | 2500 (≈ 5610 µM) |  | 10000 (≈ 22400 µM) |  |  | 
5 | COC(=O)[C@H](C)NC(=O)c1cc(=O)n(Cc2cn(Cc3ccccc3C)nn2)c2ccccc12 [Compound 3a3, Methyl (S)‐2‐{2‐oxo‐1‐[(1‐(2‐methylbenzyl)‐1H‐1,2,3‐triazol‐4‐yl)methyl]‐1,2‐dihydroquinoline‐4‐carboxamido}propanoate] | 39 (≈ 84.9 µM) | 1250 (≈ 2720 µM) | 1250 (≈ 2720 µM) | 2500 (≈ 5440 µM) |  | 10000 (≈ 21800 µM) |  |  | 
6 | COC(=O)[C@H](C)NC(=O)c1cc(=O)n(Cc2cn(Cc3ccccc3Br)nn2)c2ccccc12 [Compound 3a4, Methyl (S)‐2‐{2‐oxo‐1‐[(1‐(2‐bromobenzyl)‐1H‐1,2,3‐triazol‐4‐yl)methyl]‐1,2‐dihydroquinoline‐4‐carboxamido}propanoate] | 2500 (≈ 4770 µM) | 310 (≈ 591 µM) | 2500 (≈ 4770 µM) | 78 (≈ 149 µM) |  |  | did not show any antifungal activity | did not show any antifungal activity | 18
7 | COC(=O)C(NC(=O)c1ccccc1)n1cc(Cn2c(=O)cc(C(=O)N[C@@H](C)C(=O)OC)c3ccccc32)nn1 (stereo partly drawn) [Compound 3a5, Methyl (S)‐2‐{2‐oxo‐1‐[(1‐(1‐benzamido‐2‐methoxy‐2‐oxoethyl)‐1H‐1,2,3‐triazol‐4‐yl)methyl]‐1,2‐dihydroquinoline‐4‐carboxamido}propanoate] | 19.5 (≈ 35.7 µM) | 39 (≈ 71.4 µM) | 78 (≈ 143 µM) | 310 (≈ 567 µM) | 10000 (≈ 18300 µM) | 5000 (≈ 9150 µM) |  |  | 
8 | COC(=O)[C@H](C)NC(=O)c1cc(=O)n(Cc2cn(Cc3ccccc3C)nn2)c2ccc(Br)cc12 [Compound 3b3, Methyl (S)‐6‐bromo‐2‐{2‐oxo‐1‐[(1‐(2‐methylbenzyl)‐1H‐1,2,3‐triazol‐4‐yl)methyl]‐1,2‐dihydroquinoline‐4‐carboxamido}propanoate] | 620 (≈ 1150 µM) | 2500 (≈ 4640 µM) | 620 (≈ 1150 µM) | 310 (≈ 576 µM) |  |  | did not show any antifungal activity | did not show any antifungal activity | 
9 | COC(=O)[C@H](C)NC(=O)c1cc(=O)n(Cc2cn(Cc3ccccc3Br)nn2)c2ccc(Br)cc12 [Compound 3b4, Methyl (S)‐6‐bromo‐2‐{2‐oxo‐1‐[(1‐(2‐bromobenzyl)‐1H‐1,2,3‐triazol‐4‐yl)methyl]‐1,2‐dihydroquinoline‐4‐carboxamido}propanoate] | 310 (≈ 514 µM) | 2500 (≈ 4140 µM) | 1250 (≈ 2070 µM) | 9.75 (≈ 16.2 µM) |  |  | did not show any antifungal activity | did not show any antifungal activity | 

Source: paper PMC9305408 (Chemmedchem, 2022)
